The list is not random: actives were taken first. Their share in the collection is about 4.9%.
STAT3 activator – increases IL-6 driven STAT3 reporter signal | AID 871 | U3A cells, IL-6 STAT3-luciferase reporter, luminescence; 100% = signal with IL-6 EC80 alone | 0.91% of 190,000 active | activation (% of control), % at 5.6 µM;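 active means activation above the screen-wide mean of compound activation plus 3 SD, cut at about 130% in these data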
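Material: STAT3-luciferase reporter U3A cells; Probe or stimulus: IL-6 (33 ng/mL); Incubation: compound pre-incubation 1 h before IL-6, then 6 h stimulation at 37 °C; Technique: luminescence from STAT3-driven luciferase reporter; Evaluation: % activation versus median of IL-6-stimulated wells; Controls: IL-6-only high control.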
STAT1 inh – STAT1 signaling inhibition; NIH 3T3 STAT1-luciferase reporter, IFN-gamma, luminescence; inhibition, % at 5.5 µM; 0.35% of 200,000 active;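 active means inhibition above a set limit, the mean inhibition across all tested compounds plus 3 SD, cut at about 34% in these data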
APP 5'UTR act – APP 5'UTR luciferase reporter activation | 1% of 190,000 active | SH-SY5Y APP 5'UTR luciferase reporter, luminescence; zero percent = DMSO vehicle wells | activation, % at 2 µM;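 active means activation above a set limit, based on mean plus 3 SD of controls, cut at about 140% in these data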
STAT3 inh-1 – inhibitors of IL-6 induced STAT3 signaling; U3A cells, IL-6 STAT3-luciferase reporter, luminescence; host cell line lacks STAT1; inhibition, % at 5.5 µM; 0.89% of 190,000 active;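 active means inhibition above the mean inhibition across all screened compounds plus 3 SD, cut at about 44% in these data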
NF-kB neuron act – compounds increasing NF-kB expression in human neuronal cells; NF-kB reporter expression; active compounds read high; fold change at 12.5 µM; 1.6% of 190,000 active; AID 1239; in the data active means fold change above about 3.3
STAT1 act – increases IFN-gamma driven STAT1 reporter signal | NIH 3T3 STAT1-luciferase reporter, luminescence; 100% = IFN-gamma alone, no compound | activation (% of control), % at 5.5 µM | 2.6% of 200,000 active | AID 932;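 active means activation above the screen-wide mean activation plus 3 SD, cut at about 130% in these data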
STAT3 inh-2 – confirmation of STAT3 signaling inhibitors; 45% of 1,200 active; inhibition, % at 5.7 µM; AID 1265; shares compounds with STAT3 inh-1; U3A cells, IL-6 STAT3 luciferase reporter, luminescence; cell line lacks STAT1;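 active means inhibition above the hit cutoff computed for the primary STAT3 screen, cut at about 44% in these data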
NFkB inh 2 – NF-kappaB inhibition in STAT3 inhibitor counter-screen; shares compounds with STAT3 inh-1; HEK293T NF-kB luciferase reporter, TNF-alpha induced; inhibition, % at 5.7 µM; 36% of 1,200 active; AID 1308;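 active means inhibition above the mean of solvent-only control wells plus 3 SD, cutoff set per campaign, cut at about 13% in these data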
STAT1 inh STAT3c – counter-screen for STAT3 inhibitors: STAT1 inhibition; shares compounds with STAT3 inh-1; NIH 3T3 STAT1-luciferase reporter, IFN-gamma induced, luminescence; inhibition, % at 5.7 µM; 27% of 1,200 active; AID 1317;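 active means inhibition above the mean plus 3 SD of solvent-only control wells, limit set per screening run, cut at about 16% in these data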
Of the large screens only hits and unclear results are named; the others gave an inactive call (follow-up assays come after a bar, where shown).

Cc1cc(C)n(-c2ccc(C(=O)Nc3ccc(S(=O)(=O)NCc4ccco4)cc3)cc2)n1	STAT3 inh-1 74.6 | STAT3 inh-2 56.0 | NFkB inh 2 17.2 | STAT1 inh STAT3c 19.3
CCC(=O)OCC(=O)Nc1cc([N+](=O)[O-])ccc1Cl	none
CCCCNC(=O)N1CCc2ccccc2C1	none
O=C(CN1CCCC1=O)NC1(C(F)(F)F)NC(=O)N(Cc2ccccc2)C1=O (centres undefined)	none
Cc1ccc(-c2ccccc2[C@@H]2C[C@H]3CN(C)C(=O)[C@]34CCCN24)o1	none
CC1CC(C)(C)N2C(=O)C3(Nc4ccccc4S3)c3cccc1c32 (centres undefined)	none
Cc1ccc(C)c(OCC(=O)NCCN(C)C)c1	none
Cc1ccc(NC(=O)c2ccc3c(c2)OCCO3)cc1	APP 5'UTR act 145.1, STAT3 inh-1 76.9, NF-kB neuron act 4.07 | STAT3 inh-2 inactive | NFkB inh 2 inactive | STAT1 inh STAT3c inactive
CC1(C)CC(=O)c2sc(NC(=O)C(C)(C)C)nc2C1	none
CCCC(=O)Nc1nc(-c2ccc(OC)cc2)cs1	none
Cc1ccc(Nc2ncccc2C(N)=O)cc1	none
COc1ccc(CNC(=O)c2cc(SC)ccc2Cl)cc1OC	none
Cc1cc(OCC(=O)Nc2ccncc2)cc(C)c1Br	STAT3 inh-1 68 | STAT3 inh-2 66 | NFkB inh 2 inactive | STAT1 inh STAT3c inactive
Cc1cc(=O)[nH]c(N/N=C/c2ccc(OC(=O)c3ccco3)cc2)n1	none
O=C(Nc1nc2c(s1)CCCC2)C1COc2ccccc2O1 (centres undefined)	APP 5'UTR act 147, STAT3 inh-1 73 | STAT3 inh-2 inactive | NFkB inh 2 inactive | STAT1 inh STAT3c inactive
CCOc1cc(C(=S)N2CCOCC2)ccc1OS(=O)(=O)c1ccc(NC(C)=O)cc1	STAT3 inh-1 58.5 | STAT3 inh-2 45.2 | NFkB inh 2 inactive | STAT1 inh STAT3c inactive
Cc1cccc2cc(/C=C3\N=C(c4ccccc4)OC3=O)c(N3CCOCC3)nc12	none
CCN=c1scc(-c2ccc3c(c2)NC(=O)CO3)n1N=C1CCCC1	STAT3 inh-1 73.2 | STAT3 inh-2 63.6 | NFkB inh 2 14.2 | STAT1 inh STAT3c inactive
Cn1ncc2c1ncn1nc(COc3ccc4ccccc4c3)nc21	none
CC(=O)N1CCc2cc(S(=O)(=O)NC3CCCc4ccccc43)ccc21 (centres undefined)	STAT3 inh-1 48 | STAT3 inh-2 46 | NFkB inh 2 inactive | STAT1 inh STAT3c inactive
C/C(=N/NC(=O)CCC(=O)Nc1cccc(Cl)c1)c1ccc(C)cc1	none
O=C(Nc1ccc(N2CCN(C(=O)c3ccccc3)CC2)cc1)c1cc2ccccc2o1	STAT3 inh-1 63.4 | STAT3 inh-2 58.7 | NFkB inh 2 13.9 | STAT1 inh STAT3c inactive
Clc1ccc2nc(-c3ccc(Br)s3)cn2c1	APP 5'UTR act 230, STAT3 inh-1 58, NF-kB neuron act 3.5 | STAT3 inh-2 inactive | NFkB inh 2 inactive | STAT1 inh STAT3c inactive
CC1CC(C)(C)Nc2ccc(OC(=O)c3ccco3)cc21 (centres undefined)	STAT3 inh-1 62 | STAT3 inh-2 inactive | NFkB inh 2 25 | STAT1 inh STAT3c inactive
O=C(Cc1cccc2ccccc12)N/N=C/c1ccc(Sc2cccc3cccnc23)o1	none
CCOC(=O)N=Nc1c(O)n(CC(=O)OC)c2ccccc12	none
O=C(Nc1nc2c(s1)CCCC2)c1cccs1	APP 5'UTR act 198, STAT3 inh-1 58, NF-kB neuron act 5.7, STAT1 act 146 | STAT3 inh-2 inactive | NFkB inh 2 inactive | STAT1 inh STAT3c inactive
CC(C)CC(=O)N1CCC(O)(CS(=O)(=O)c2ccc(Cl)c(Cl)c2)CC1	none
CCOc1cc(-c2noc(-c3cccnc3)n2)ccc1OC	none

High-throughput results from PubChem.
